What was measured:
MOLT-4 = test: Anticancer activity against human MOLT4 cells after 48 hrs by sulforhodamine B assay; assay type: functional; conditions: MOLT-4, 48 h
How it was run: (§1)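 Full 60-cell-line panel, compounds tested over a five-log dose range. Cells are preincubated on microtiter plates, the agent is added, and cultures run 48 h. The end point is sulphorhodamine B protein staining. GI50 is taken as the concentration giving 50% growth inhibition relative to untreated control cells.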

CAKI-1 = test: Anticancer activity against human Caki1 cells after 48 hrs by sulforhodamine B assay; assay type: functional; conditions: CAKI-1, 48 h; how it was run: as §1
NCI/ADR-RES = test: Anticancer activity against human NCI/ADR-RES cells after 48 hrs by sulforhodamine B assay; assay type: functional; how it was run: as §1
Malme-3M = test: Anticancer activity against human MALME-3M cells after 48 hrs by sulforhodamine B assay; assay type: functional; how it was run: as §1
MCF7 [1] = test: Anticancer activity against human MCF7 cells assessed as cell growth at 100 uM after 48 hrs by sulforhodamine B assay relative to control; assay type: functional; conditions: MCF7, 48 h, read-out: Activity
How it was run: (§2)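 Three-cell-line prescreen (NCI-H460 lung, MCF7 breast, SF 268 CNS), each preincubated on microtiter plates. The agent is added at a single concentration and cultures are incubated 48 h. Growth is read by sulphorhodamine B protein staining and reported as percent growth of treated versus untreated control cells; negative values indicate cell kill.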

OVCAR-8 = test: Anticancer activity against human OVCAR8 cells after 48 hrs by sulforhodamine B assay; assay type: functional; conditions: OVCAR-8, 48 h; how it was run: as §1
UACC-62 = test: Anticancer activity against human UACC62 cells after 48 hrs by sulforhodamine B assay; assay type: functional; conditions: UACC-62, 48 h
How it was run: (§3)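 Cells from the 60-line full panel are preincubated on microtiter plates, then treated across a five-log dose range for 48 h. Growth is read with the protein-binding dye sulforhodamine B. GI50 is the concentration giving 50% growth inhibition relative to untreated control cells.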

786-0 = test: Anticancer activity against human 786-0 cells after 48 hrs by sulforhodamine B assay; assay type: functional; conditions: 786-0, 48 h; how it was run: as §1
BT-549 = test: Anticancer activity against human BT549 cells after 48 hrs by sulforhodamine B assay; assay type: functional; conditions: BT-549, 48 h; how it was run: as §1
MCF7 [2] = test: Anticancer activity against human MCF7 cells after 48 hrs by sulforhodamine B assay; assay type: functional; conditions: MCF7, 48 h; how it was run: as §1
EKVX = test: Anticancer activity against human EKVX cells after 48 hrs by sulforhodamine B assay; assay type: functional; how it was run: as §1
PC-3 = test: Anticancer activity against human PC3 cells after 48 hrs by sulforhodamine B assay; assay type: functional; conditions: PC-3, 48 h; how it was run: as §1
SK-MEL-28 = test: Anticancer activity against human SK-MEL-28 cells after 48 hrs by sulforhodamine B assay; assay type: functional; conditions: SK-MEL-28, 48 h; how it was run: as §1
MDA-MB-435 = test: Anticancer activity against human MDA-MB-435 cells after 48 hrs by sulforhodamine B assay; assay type: functional; conditions: MDA-MB-435, 48 h; how it was run: as §1
M14 = test: Anticancer activity against human M14 cells after 48 hrs by sulforhodamine B assay; assay type: functional; conditions: M14, 48 h; how it was run: as §1
SW-620 = test: Anticancer activity against human SW620 cells after 48 hrs by sulforhodamine B assay; assay type: functional; conditions: SW-620, 48 h; how it was run: as §3
SF-268 [3] = test: Anticancer activity against human SF268 cells after 48 hrs by sulforhodamine B assay; assay type: functional; conditions: SF-268, 48 h; how it was run: as §1
NCI-H226 = test: Anticancer activity against human NCI-H226 cells after 48 hrs by sulforhodamine B assay; assay type: functional; conditions: NCI-H226, 48 h; how it was run: as §1
SNB-75 = test: Anticancer activity against human SNB75 cells after 48 hrs by sulforhodamine B assay; assay type: functional; conditions: SNB-75, 48 h; how it was run: as §3
ACHN = test: Anticancer activity against human ACHN cells after 48 hrs by sulforhodamine B assay; assay type: functional; how it was run: as §1
OVCAR-4 = test: Anticancer activity against human OVCAR4 cells after 48 hrs by sulforhodamine B assay; assay type: functional; conditions: OVCAR-4, 48 h; how it was run: as §1
A498 = test: Anticancer activity against human A498 cells after 48 hrs by sulforhodamine B assay; assay type: functional; conditions: A498, 48 h; how it was run: as §1
NCI-H322M = test: Anticancer activity against human NCI-H322M cells after 48 hrs by sulforhodamine B assay; assay type: functional; how it was run: as §1
HCT-116 = test: Anticancer activity against human HCT116 cells after 48 hrs by sulforhodamine B assay; assay type: functional; conditions: HCT-116, 48 h; how it was run: as §1
NCI-H522 = test: Anticancer activity against human NCI-H522 cells after 48 hrs by sulforhodamine B assay; assay type: functional; conditions: NCI-H522, 48 h; how it was run: as §1
OVCAR-5 = test: Anticancer activity against human OVCAR5 cells after 48 hrs by sulforhodamine B assay; assay type: functional; conditions: OVCAR-5, 48 h; how it was run: as §1
HT-29 = test: Anticancer activity against human HT-29 cells after 48 hrs by sulforhodamine B assay; assay type: functional; conditions: HT-29, 48 h; how it was run: as §1
UO-31 = test: Anticancer activity against human UO31 cells after 48 hrs by sulforhodamine B assay; assay type: functional; conditions: UO-31, 48 h; how it was run: as §3
T47D = test: Anticancer activity against human T47D cells after 48 hrs by sulforhodamine B assay; assay type: functional; how it was run: as §3
IGROV-1 = test: Anticancer activity against human IGROV1 cells after 48 hrs by sulforhodamine B assay; assay type: functional; conditions: IGROV-1, 48 h; how it was run: as §1
KM12 = test: Anticancer activity against human KM12 cells after 48 hrs by sulforhodamine B assay; assay type: functional; conditions: KM12, 48 h; how it was run: as §1
A549 = test: Anticancer activity against human A549 cells after 48 hrs by sulforhodamine B assay; assay type: functional; conditions: A549, 48 h; how it was run: as §1
LOX IMVI = test: Anticancer activity against human LOXIMVI cells after 48 hrs by sulforhodamine B assay; assay type: functional; how it was run: as §1
K562 = test: Anticancer activity against human K562 cells after 48 hrs by sulforhodamine B assay; assay type: functional; conditions: K562, 48 h; how it was run: as §1
RXF 393 = test: Anticancer activity against human RXF393 cells after 48 hrs by sulforhodamine B assay; assay type: functional; conditions: RXF 393, 48 h; how it was run: as §1
SN12C = test: Anticancer activity against human SN12C cells after 48 hrs by sulforhodamine B assay; assay type: functional; how it was run: as §1
SK-OV-3 = test: Anticancer activity against human SKOV3 cells after 48 hrs by sulforhodamine B assay; assay type: functional; conditions: SK-OV-3, 48 h; how it was run: as §1
SF-268 [4] = test: Anticancer activity against human SF268 cells assessed as cell growth at 100 uM after 48 hrs by sulforhodamine B assay relative to control; assay type: functional; conditions: SF-268, 48 h, read-out: Activity; how it was run: as §2
HCC 2998 = test: Anticancer activity against human HCC2998 cells after 48 hrs by sulforhodamine B assay; assay type: functional; conditions: HCC 2998, 48 h; how it was run: as §1
[5] = Acute toxicity in orally dosed Swiss albino mouse after 24 hrs; assay type: organism-based; conditions: in vivo, po
How it was run: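 Male Swiss albino mice (Mus musculus); median lethal dose (LD50) determined after oral dosing, read at 24 h.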

UACC-257 = test: Anticancer activity against human UACC257 cells after 48 hrs by sulforhodamine B assay; assay type: functional; conditions: UACC-257, 48 h; how it was run: as §3
SF-295 = test: Anticancer activity against human SF295 cells after 48 hrs by sulforhodamine B assay; assay type: functional; conditions: SF-295, 48 h; how it was run: as §1
DU-145 = test: Anticancer activity against human DU145 cells after 48 hrs by sulforhodamine B assay; assay type: functional; conditions: DU-145, 48 h; how it was run: as §1
NCI-H23 = test: Anticancer activity against human NCI-H23 cells after 48 hrs by sulforhodamine B assay; assay type: functional; conditions: NCI-H23, 48 h; how it was run: as §1
HOP-62 = test: Anticancer activity against human HOP62 cells after 48 hrs by sulforhodamine B assay; assay type: functional; conditions: HOP-62, 48 h; how it was run: as §1
NCI-H460 [6] = test: Anticancer activity against human NCI-H460 cells assessed as cell growth at 100 uM after 48 hrs by sulforhodamine B assay relative to control; assay type: functional; conditions: NCI-H460, 48 h, read-out: Activity; how it was run: as §2
NCI-H460 [7] = test: Anticancer activity against human NCI-H460 cells after 48 hrs by sulforhodamine B assay; assay type: functional; conditions: NCI-H460, 48 h; how it was run: as §1
HOP-92 = test: Anticancer activity against human HOP92 cells after 48 hrs by sulforhodamine B assay; assay type: functional; conditions: HOP-92, 48 h; how it was run: as §1
COLO 205 = test: Anticancer activity against human COLO205 cells after 48 hrs by sulforhodamine B assay; assay type: functional; conditions: COLO 205, 48 h; how it was run: as §1
SNB-19 = test: Anticancer activity against human SNB19 cells after 48 hrs by sulforhodamine B assay; assay type: functional; conditions: SNB-19, 48 h; how it was run: as §1
MDA-MB-231 = test: Anticancer activity against human MDA-MB-231 cells after 48 hrs by sulforhodamine B assay; assay type: functional; conditions: MDA-MB-231, 48 h; how it was run: as §1
TK-10 = test: Anticancer activity against human TK10 cells after 48 hrs by sulforhodamine B assay; assay type: functional; conditions: TK-10, 48 h; how it was run: as §3
OVCAR-3 = test: Anticancer activity against human OVCAR-3 cells after 48 hrs by sulforhodamine B assay; assay type: functional; conditions: OVCAR-3, 48 h; how it was run: as §1
U-251 = test: Anticancer activity against human U251 cells after 48 hrs by sulforhodamine B assay; assay type: functional; conditions: U-251, 48 h; how it was run: as §3
HCT-15 = test: Anticancer activity against human HCT15 cells after 48 hrs by sulforhodamine B assay; assay type: functional; conditions: HCT-15, 48 h; how it was run: as §1

Work on `Fc1cc(-c2nnc3n2N=C(c2ccc(Cl)cc2)CS3)c(Cl)cc1Cl` yielded a GI50 (MOLT-4) of 1.06 µM, a GI50 (CAKI-1) of 4.21 µM and a GI50 (NCI/ADR-RES) of 3.12 µM. For the same compound, the GI50 (Malme-3M) was 2.37 µM, the growth at 100 µM (MCF7 [1]) was 3% and the GI50 (OVCAR-8) was 14.8 µM. It also gave a GI50 (UACC-62) of 3.63 µM, a GI50 (786-0) of 2.08 µM and a GI50 (BT-549) of 3.27 µM. The GI50 (MCF7 [2]) was 6.24 µM, the GI50 (EKVX) was 27.4 µM and the GI50 (PC-3) was 18.7 µM. For the same compound, the GI50 (SK-MEL-28) was 6.41 µM, the GI50 (MDA-MB-435) was 4.55 µM and the GI50 (M14) was 4.87 µM. It also gave a GI50 (SW-620) of 1.91 µM, a GI50 (SF-268 [3]) of 13.2 µM and a GI50 (NCI-H226) of 18.1 µM. For the same compound, the GI50 (SNB-75) was 3.37 µM, the GI50 (ACHN) was 4.82 µM and the GI50 (OVCAR-4) was 5.35 µM. For the same compound, the GI50 (A498) was 21 µM, the GI50 (NCI-H322M) was 16.2 µM and the GI50 (HCT-116) was 2.36 µM. For the same compound, the GI50 (NCI-H522) was 1.8 µM, the GI50 (OVCAR-5) was 10.6 µM and the GI50 (HT-29) was 4.6 µM. The GI50 (UO-31) was 1.89 µM, the GI50 (T47D) was 3.9 µM and the GI50 (IGROV-1) was 3.39 µM. It also gave a GI50 (KM12) of 8.08 µM, a GI50 (A549) of 18.3 µM and a GI50 (LOX IMVI) of 1.69 µM. The GI50 (K562) was 1.69 µM, the GI50 (RXF 393) was 11.4 µM and the GI50 (SN12C) was 3.6 µM. The GI50 (SK-OV-3) was 25.4 µM, the growth at 100 µM (SF-268 [4]) was 3% and the GI50 (HCC 2998) was 13.6 µM. It also gave an LD50 at 24 h [5] of 227 mg/kg, a GI50 (UACC-257) of 15.7 µM and a GI50 (SF-295) of 15.7 µM. The GI50 (DU-145) was 3.41 µM, the GI50 (NCI-H23) was 13.8 µM and the GI50 (HOP-62) was 20.1 µM. For the same compound, the growth at 100 µM (NCI-H460 [6]) was 3%, the GI50 (NCI-H460 [7]) was 19.1 µM and the GI50 (HOP-92) was 16.4 µM. It also gave a GI50 (COLO 205) of 7.09 µM, a GI50 (SNB-19) of 19.5 µM and a GI50 (MDA-MB-231) of 10.8 µM. The GI50 (TK-10) was 3.11 µM, the GI50 (OVCAR-3) was 15.1 µM and the GI50 (U-251) was 10.6 µM. For the same compound, the GI50 (HCT-15) was 1.86 µM.

Reference: ChEMBL document CHEMBL1154616, “Synthesis and antitumor activity studies of some new fused 1,2,4-triazole derivatives carrying 2,4-dichloro-5-fluorophenyl moiety” (Eur J Med Chem, 2009)
